Data set [1] has as its target T1, ACE (Oryctolagus cuniculus, UniProt P12822).
T1 sequence (P12822 34-1310): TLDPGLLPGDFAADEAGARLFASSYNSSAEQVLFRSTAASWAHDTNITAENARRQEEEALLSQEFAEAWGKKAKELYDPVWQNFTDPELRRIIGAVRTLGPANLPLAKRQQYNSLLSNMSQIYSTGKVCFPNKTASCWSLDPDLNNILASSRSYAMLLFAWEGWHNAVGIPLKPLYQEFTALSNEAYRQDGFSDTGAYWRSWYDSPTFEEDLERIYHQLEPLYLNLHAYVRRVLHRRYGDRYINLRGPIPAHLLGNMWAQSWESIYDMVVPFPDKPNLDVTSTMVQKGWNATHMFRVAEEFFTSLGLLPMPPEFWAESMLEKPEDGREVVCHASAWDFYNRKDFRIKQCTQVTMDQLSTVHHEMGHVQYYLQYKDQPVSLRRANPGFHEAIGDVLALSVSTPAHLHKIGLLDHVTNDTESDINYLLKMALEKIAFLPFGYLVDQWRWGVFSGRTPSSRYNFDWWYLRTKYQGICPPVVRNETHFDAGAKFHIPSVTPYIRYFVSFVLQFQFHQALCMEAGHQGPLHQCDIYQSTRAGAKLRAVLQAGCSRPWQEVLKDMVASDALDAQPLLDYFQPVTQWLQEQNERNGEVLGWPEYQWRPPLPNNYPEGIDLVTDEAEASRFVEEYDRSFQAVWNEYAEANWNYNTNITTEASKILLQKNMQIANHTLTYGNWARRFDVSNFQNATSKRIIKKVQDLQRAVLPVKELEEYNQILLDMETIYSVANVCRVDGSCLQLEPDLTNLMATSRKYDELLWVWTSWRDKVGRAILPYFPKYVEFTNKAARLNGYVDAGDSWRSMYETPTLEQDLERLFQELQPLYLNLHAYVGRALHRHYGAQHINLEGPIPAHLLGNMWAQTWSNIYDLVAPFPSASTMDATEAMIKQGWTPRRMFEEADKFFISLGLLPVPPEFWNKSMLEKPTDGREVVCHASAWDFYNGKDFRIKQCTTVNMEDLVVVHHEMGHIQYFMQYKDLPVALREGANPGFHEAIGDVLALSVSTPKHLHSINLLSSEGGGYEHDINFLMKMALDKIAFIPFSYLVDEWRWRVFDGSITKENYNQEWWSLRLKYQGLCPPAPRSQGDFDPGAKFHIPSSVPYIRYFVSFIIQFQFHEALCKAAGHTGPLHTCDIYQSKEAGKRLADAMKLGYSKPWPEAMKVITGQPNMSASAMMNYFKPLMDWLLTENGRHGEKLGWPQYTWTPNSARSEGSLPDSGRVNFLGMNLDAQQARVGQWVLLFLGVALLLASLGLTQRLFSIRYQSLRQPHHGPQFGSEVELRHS
Description: In vitro ACE inhibition assay. In kind it is biochemical. As to conditions: IC50, ACE from rabbit lung acetone powder; substrate HHL.

Data set [2] in a line: Bioavailability study after oral administration in mice. The class given is in vivo. A digest of the protocol:
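Swiss Webster mice aged 20–25 weeks, in control and test groups (n=5), were dosed orally by dosing needle at 3 mg per 30 g body weight; a comparator group received 2 g/kg orally. Plasma was precipitated with 40% methanol and spun at 14,000 rpm for 10 min. The supernatant was run on RP-Amide HPLC (50 mmol/L NaH2PO4 pH 4.3 to 70% acetonitrile gradient, 0.7 mL/min) with electrochemical detection.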

The nature of data set [3]: NO donor activity. The conditions noted are these: 100 μmol, phosphate buffer pH 7.4, 5 mM L-cysteine, 3 hours at 37°C. Summed up: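 Test compound in DMSO (100 μmol) was added to 50 mM phosphate buffer pH 7.4 with 5 mM L-cysteine hydrochloride and held 3 h at 37°C. Griess reagent was then added, and absorbance at 550 nm was read after 20 min against a 5–50 μM sodium nitrite calibration curve. Release was expressed as mol nitrite detected per mol test compound ×100.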

The conditions of data set [4]: experimental rats; cited from earlier work.
Data set [5] relates to isolated rat hearts. Kind of data set: Vasodilator activity on isolated rat hearts. As to conditions: 10 μg test compound.
Where [6] appears, read: mice, 3 mg per 30 g body weight.
[7] abbreviates: isolated rat heart, BaCl2-induced reduction.

The structures appear in SMILES notation.

Take `CCN1C/C(=C\c2ccccc2)C(=O)/C(=C/c2ccccc2)C1` [Compound 4a, (3E,5E)-3,5-dibenzylidene-1-ethylpiperidin-4-one]: in data set [1], the IC50 came to 50.9 µM.

`CCCN1C/C(=C\c2ccccc2)C(=O)/C(=C/c2ccccc2)C1` [Compound 4b, (3E,5E)-3,5-dibenzylidene-1-propylpiperidin-4-one] displayed an IC50 in data set [1] of 51.1 µM.

`CCCCN1C/C(=C\c2ccccc2)C(=O)/C(=C/c2ccccc2)C1` [Compound 4c, (3E,5E)-3,5-dibenzylidene-1-butylpiperidin-4-one] gave a concentration for half-maximal inhibition (IC50) in data set [1] of 64.4 µM.

In data set [1], `CCCCCN1C/C(=C\c2ccccc2)C(=O)/C(=C/c2ccccc2)C1` [Compound 4d, (3E,5E)-3,5-dibenzylidene-1-pentylpiperidin-4-one] registered an IC50 of 78.5 µM.

In data set [1], `CCN1C/C(=C\c2ccc(O)c(O)c2)C(=O)/C(=C/c2ccc(O)c(O)c2)C1` [Compound 4e, (3E,5E)-3,5-bis(3,4-dihydroxybenzylidene)-1-ethylpiperidin-4-one] displayed an IC50 of 32.2 µM.

Regarding `CCCN1C/C(=C\c2ccc(O)c(O)c2)C(=O)/C(=C/c2ccc(O)c(O)c2)C1` [Compound 4f, (3E,5E)-3,5-bis(3,4-dihydroxybenzylidene)-1-propylpiperidin-4-one], the IC50 in data set [1] was determined as 20.1 µM.

In data set [1], `CCCCN1C/C(=C\c2ccc(O)c(O)c2)C(=O)/C(=C/c2ccc(O)c(O)c2)C1` [Compound 4g, (3E,5E)-1-butyl-3,5-bis(3,4-dihydroxybenzylidene) piperidin-4-one] showed an IC50 of 41.3 µM.

Take `CCCCCN1C/C(=C\c2ccc(O)c(O)c2)C(=O)/C(=C/c2ccc(O)c(O)c2)C1` [Compound 4h, (3E,5E)-3,5-bis(3,4-dihydroxybenzylidene)-1-pentylpiperidin-4-one]: in data set [1], it took 48.6 µM to reach half-maximal inhibition (IC50).

`CCN1C/C(=C\c2cc(OC)c(OC)c(OC)c2)C(=O)/C(=C/c2cc(OC)c(OC)c(OC)c2)C1` [Compound 4i, (3E,5E)-1-ethyl-3,5-bis(3,4,5-trimethoxybenzylidene) piperidin-4-one] came in with an IC50 in data set [1] of 3.21 µM.

`CCCN1C/C(=C\c2cc(OC)c(OC)c(OC)c2)C(=O)/C(=C/c2cc(OC)c(OC)c(OC)c2)C1` [Compound 4j, (3E,5E)-1-propyl-3,5-bis(3,4,5-trimethoxybenzylidene) piperidin-4-one] displayed an IC50 in data set [1] of 1.23 µM. Moreover, in data set [2] (mice), the in vivo bioavailability result is “better in vivo bioavailability compared with curcumin”. In addition, in data set [2] (setting [6]), the plasma concentration worked out at 35 µM and the “time until first detected in plasma” value is 10 min.

As to `CCCCN1C/C(=C\c2cc(OC)c(OC)c(OC)c2)C(=O)/C(=C/c2cc(OC)c(OC)c(OC)c2)C1` [Compound 4k, (3E,5E)-1-butyl-3,5-bis(3,4,5-trimethoxybenzylidene) piperidin-4-one], in data set [1], the IC50 was determined as 4.45 µM.

For the compound `CCCCCN1C/C(=C\c2cc(OC)c(OC)c(OC)c2)C(=O)/C(=C/c2cc(OC)c(OC)c(OC)c2)C1` [Compound 4l, (3E,5E)-1-pentyl-3,5-bis(3,4,5-trimethoxybenzylidene) piperidin-4-one], in data set [1], the midpoint of inhibition, the IC50, lay at 6.65 µM. For the same compound, the “NO donor activity (percentage of NO2)” value in data set [3] is on record as “highest donor activity”.

Consider `CCN1C/C(=C\c2ccc([N+](=O)[O-])cc2)C(=O)/C(=C/c2ccc([N+](=O)[O-])cc2)C1` [Compound 4m, (3E,5E)-1-ethyl-3,5-bis(4-nitrobenzylidene)piperidin-4-one], for which the IC50 in data set [1] was determined as 95.1 µM.

On to `CCCN1C/C(=C\c2ccc([N+](=O)[O-])cc2)C(=O)/C(=C/c2ccc([N+](=O)[O-])cc2)C1` [Compound 4n, (3E,5E)-3,5-bis(4-nitrobenzylidene)-1-propylpiperidin-4-one], for which, in data set [1], the IC50 turned out to be 90.2 µM.

In data set [1], `CCCCN1C/C(=C\c2ccc([N+](=O)[O-])cc2)C(=O)/C(=C/c2ccc([N+](=O)[O-])cc2)C1` [Compound 4o, (3E,5E)-1-butyl-3,5-bis(4-nitrobenzylidene)piperidin-4-one] displayed an IC50 of 131 µM.

In data set [1], `CCCCCN1C/C(=C\c2ccc([N+](=O)[O-])cc2)C(=O)/C(=C/c2ccc([N+](=O)[O-])cc2)C1` [Compound 4p, (3E,5E)-3,5-bis(4-nitrobenzylidene)-1-pentylpiperidin-4-one] registered an IC50 of 120 µM.

Take `COc1cc(/C=C/C(=O)CC(=O)/C=C/c2ccc(O)c(OC)c2)ccc1O` [curcumin]: the “time until first observed in the blood” value in data set [2] (curcumin 2 g/kg) is ~80 min. Further, the oral bioavailability entry in data set [4] is reported as “very poor”. Moreover, in data set [5], the heart rate entry is listed as “did not result in any significant changes”. In data set [5] (setting [7]), the cardiac output result was “did not result in any significant changes” and the stroke volume result was “did not result in any significant changes”. For the same compound, the “NO donor activity (percentage of NO2)” value in data set [3] is reported as “did not result in any significant changes”.
